# Compound activity deposited in PubChem by several laboratories.
# An excerpt weighted towards active compounds, which were near 1.8% of everything screened.
# Autophagy mod = autophagy modulators in MEF cells, primary screen, imaging, high-content, MEF GFP-LC3; MEF GFP-LC3 puncta imaging; test concentration mostly 10 µM; calls only at 10 µM (by protocol); hit rate 0.98% among 190,000; AID 463193, 2010;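 active = percentage of spot-positive cells more than 3 SD above its plate mean, without a fluorescence outlier flag or 80% toxicity; inconclusive = no clear call, values can overlap the other calls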;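 note: spot-positive cell cutoff set from DMSO-treated cells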
# Furin inhibitor = human furin inhibitors, primary screen, biochemical, fluorescence intensity; P09958; purified furin, fluorogenic substrate cleavage; inhibition, % at 20 µM or 30 µM; hit rate 0.061% among 220,000; AID 463115, 2010; in the data active = inhibition above about 25%
# Target sequence (P09958 108-714 limits assumed): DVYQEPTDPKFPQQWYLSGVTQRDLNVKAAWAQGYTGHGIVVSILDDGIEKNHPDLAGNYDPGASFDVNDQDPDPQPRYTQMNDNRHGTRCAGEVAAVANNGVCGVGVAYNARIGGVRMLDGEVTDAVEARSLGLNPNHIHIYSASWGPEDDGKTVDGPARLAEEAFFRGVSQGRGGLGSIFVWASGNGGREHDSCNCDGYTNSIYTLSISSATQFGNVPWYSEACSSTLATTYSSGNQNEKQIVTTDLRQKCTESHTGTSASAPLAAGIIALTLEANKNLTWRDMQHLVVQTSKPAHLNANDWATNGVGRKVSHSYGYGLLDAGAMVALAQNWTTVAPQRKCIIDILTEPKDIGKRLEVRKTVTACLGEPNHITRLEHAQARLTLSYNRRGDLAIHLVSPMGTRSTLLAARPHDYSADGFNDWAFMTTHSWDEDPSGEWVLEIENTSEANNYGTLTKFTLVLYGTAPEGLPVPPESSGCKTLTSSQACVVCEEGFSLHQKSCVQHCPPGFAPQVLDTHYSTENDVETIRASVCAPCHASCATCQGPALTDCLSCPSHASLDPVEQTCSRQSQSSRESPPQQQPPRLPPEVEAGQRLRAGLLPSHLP
# Dynein transport = inhibitors of GR-EGFP nuclear translocation, primary screen, dynein cargo transport inhibitor project, imaging, high-content, 3617.4 mouse cells | test concentration mostly 20 µM; stimulated with dexamethasone, 1 µM; stronger effect = lower value | z-score, hits read low | hit rate 0.47% among 220,000 | AID 1381, 2008;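 active = plate z-score of nuclear minus cytoplasmic receptor signal below a set negative limit, without overly bright fluorescence or cell loss, cut at about -3.5 in these data, passing the limit was not always enough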;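 note: z-score of nuclear minus cytoplasmic ring GR-EGFP intensity difference per well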
#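 Buffer or medium: Induction medium lacking tetracycline, stripped serum | Also added: Dexamethasone agonist, 1.0 µM final, for 30 min | Timing: 48 h induction, 1 h compound, 30 min dex at 37 °C | Detection: Formaldehyde fixation, Hoechst nuclear stain, 10x automated fluorescence imaging | Measure: Nuclear versus cytoplasmic GR-EGFP signal, averaged per well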
# HSV replic up = enhancers of HSV replication in host cells, fold increase, host cell viability | hit rate 0.005% among 220,000 | AID 1956, 2009 | maximum fold increase | HSV replication augmentation in cells; in the data active = maximum fold increase above about 1.5; inconclusive = no clear call, values can overlap the other calls; tested in PC3 cells
# L929 necroptosis = inhibitors of zVAD-triggered necroptosis, primary screen, L929 cells; L929 zVAD necroptosis rescue, ATP luminescence, 24 h; with zVAD 60 µM; viability rescue, % at 10 µM; hit rate 0.38% among 220,000;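 active = activation, scaled between plate controls, above about 75%, limit read from the data; inactive = activation under that limit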;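 note: 0% = zVAD with DMSO and 100% = DMSO alone without zVAD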
# TNF death inh = inhibitors of TNF-alpha triggered necroptosis, primary screen, cell-based, Jurkat FADD-/-, single concentration; AID 463075, 2010; activation (protection from cell death), % at 10 µM; Jurkat FADD-/- TNF necroptosis rescue, ATP luminescence, 24 h; 0 = TNF only, 100 = no-TNF cells; hit rate 0.068% among 220,000;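 active = activation, meaning protection from cell death, of at least 50% relative to plate controls; inactive = activation below 50%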;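 note: necroptosis triggered by 40 ng/mL TNF-alpha added together with compound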
# Dynein inh conf = dynein cargo transport inhibitors, GR-EGFP translocation, confirmation, imaging, high-content imaging, GR-EGFP cells; shares compounds with Dynein transport; 3617.4 GR-EGFP nuclear translocation imaging, dexamethasone-induced; calls only at 20 µM; hit rate 69% among 1,000; AID 463116, 2010;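 active = inhibition of receptor movement into the nucleus at or above a set limit in both runs, with normal cell brightness and cell count; inconclusive = limit reached in only one run, brightness and count normal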;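 note: dexamethasone at 1 µM final in well for 30 min; nuclear minus cytoplasmic GR-EGFP mean intensity difference in channel 2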
# The depositor's hits bear a star; i = inactive; ? = inconclusive; . = no result given; + = active, no number.
SMILES,Autophagy mod,Furin inhibitor,Dynein transport,HSV replic up,L929 necroptosis,TNF death inh,Dynein inh conf
COc1ccc(-c2csc(NCCc3nc4cc(Cl)c(Cl)cc4n3CCCO)n2)cc1,.,.,.,i,.,.,.
CCOC(=O)C1=C(O)c2ccccc2C(=O)/C1=C\c1ccc(CC)cc1,i,-9.3,-4.71,?,-0.3,-24.0,i
O=C(CS(=O)c1ccc(C(F)(F)F)cc1[N+](=O)[O-])Oc1ccccc1 (stereo not given),i,-12.0,-3.9*,i,0.1,0.0,+
CCN(CC)C(=O)c1ccc(-c2nnc(OC)c3ccccc23)cc1,.,-22.0,-0.0406,i,0.0,-0.5,.
COc1ccc(S(=O)(=O)N2CCNC(=O)C2)cc1Br,i,-13.2,-1.25,i,0.6,0.3,.
Cc1cc(N2CCCC2)c(F)cc1/C=C\[N+](=O)[O-],i,-18.1,-3.87,i,-2.0,-3.9,+
COc1cccc(-n2nc(C#N)c(Cl)cc2=O)c1,+,-16.2,-6.15*,i,37.6,-16.0,+
CNC(=O)c1nn(-c2ccc(Cl)cc2)ccc1=O,i,-22.0,-1,i,0.1,-5.5,.
COC(=O)c1ccc(C(=O)OC)c(-n2c(=O)c3ccccc3c3ccccc3c2=O)c1,i,-24.5,-5.06*,i,1.4,-4.5,+
CCOc1ccccc1-n1c(=S)sc2c(=O)n(-c3ccccc3)c(=S)[nH]c21,i,-0.1,-0.0441,i,0.9,-0.6,.
CC(=O)OCCNc1cc(SCc2ccco2)c2nonc2c1[N+](=O)[O-],i,-3.9,-5.83*,i,-0.7,-2.4,+
Cc1ccc(CN=Cc2[nH]c3ccc(Br)c(Cl)c3c2O)cc1,+,-5.7,-4.26,i,-0.6,-3.4,+
CC(=O)OCCCNc1cc(Sc2ccc(C)cc2)c2nonc2c1[N+](=O)[O-],i,-33.1,-4.61*,i,30.1,-1.7,i
CCN1/C(=C/C=C/c2oc3ccc4ccccc4c3[n+]2CC)Oc2ccc3ccccc3c21,?,-5.2,-7.1*,.,-2.4,-16.6,+
Cc1cc(N/N=C/c2cccc(Br)c2)nc2ccccc12,i,-2.1,-0.46,i,2.2,2.3,.
COc1cc(NC(=O)c2ccccn2)cc(OC)c1OC,i,-10.8,2.68,i,-0.4,0.1,.
CCOC(=O)c1ccc(NC(=S)NCCCN2CCOCC2)cc1,i,-22.7,-0.121,i,3.4,0.1,.
COc1ccc(/C=C/C(=O)c2c(O)c(OC)c3occc3c2OC)cc1,i,-10.0,-4.71*,i,-1.2,0.2,+
CCN1CCN(C2=C(Cl)C(=O)N(Cc3ccccc3)C2=O)CC1,i,-16.7,-4.74*,i,-0.8,-1.7,+
Cc1ccc(NC(=O)c2ccc([N+](=O)[O-])o2)cc1S(=O)(=O)N1CCOCC1,i,-21.0,-1.78,i,36.7,-15.1,.
CCCCc1cc(O)c(CCCC)c(O)c1,i,-32.1,-3.93*,i,11.7,-9.3,+
CCCCCCc1cc2cc(C(=O)NC)c(=N)oc2cc1O,i,-22.3,-7.46*,?,1.2,-2.7,+
COc1ccc(-c2nc(Cn3c(SCc4ccc(C)cc4)nc4ccncc43)c(C)o2)cc1OC,i,-0.5,0.0464,i,0.8,-0.9,.
COc1cc(N2CCCC2)c(OC)cc1/C=C1/NC(=S)NC1=O,+,-11.9,-4.39,?,3.0,0.6,i
O=c1c2ccccc2nc(/C=C/c2ccc([N+](=O)[O-])o2)n1CCCO,i,-7.8,-5.62*,i,-0.6,-17.2,+
SMILES,Autophagy mod,Furin inhibitor,Dynein transport,HSV replic up,L929 necroptosis,TNF death inh,Dynein inh conf
O=[N+]([O-])c1c(NCCCO)cc(SCc2ccco2)c2nonc12,i,-7.1,-3.52*,i,-0.4,-1.1,+
CCOC(=O)c1ccccc1OC(=O)CS(=O)c1ccccc1[N+](=O)[O-] (stereo not given),i,-32.3,-0.955,i,5.1,-2.5,.
CCOC(=O)/C(C#N)=C\c1cccnc1,i,-27.4,-0.306,i,1.0,0.6,.
O=C(c1cccs1)N(Cc1ccco1)c1nc(-c2ccc(F)cc2)cs1,i,-19.1,-0.28,i,-0.8,-0.5,.
CCOC(=O)C1(CCCc2ccccc2)CCN(C(=O)C2=C(C)OCCO2)CC1,i,-20.1,-3.54*,i,-0.2,0.6,?
Cc1ccc(C(=O)CSc2cnc3ccccc3n2)cc1C,i,-1.3,0.144,i,-0.1,0.0,.
Cc1ccc(N(Cc2ccc(C(=O)NN=C3CCN(C)CC3)cc2)S(C)(=O)=O)cc1C,i,6.4,-0.157,i,1.2,0.1,.
Cc1ccc(C2=NN(C(=O)CCC(=O)O)C(c3cccs3)C2)cc1 (stereo not given),.,-23.0,0.84,i,-0.6,0.0,.
CC(/C=N/n1c(COc2ccccc2)n[nH]c1=S)=C\c1ccco1,.,-25.8,-3.96*,i,0.8,-6.4,i
CCOc1ccc(/C(O)=C2/C(=O)C(=O)N(CCN(CC)CC)C2c2cccs2)cc1 (stereo not given),.,-20.5,-1.69,i,-0.3,-0.6,.
COc1ccc(Cn2c(=O)[nH]c3cc(C(=O)NCCc4ccc(S(N)(=O)=O)cc4)ccc3c2=O)cc1,i,-30.3,-0.426,i,2.4,1.8,.
O=C(CSc1nnnn1-c1ccc2c(c1)OCCO2)N1CCN(C(=O)c2ccco2)CC1,i,-14.1,-0.828,i,3.8,0.0,.
Cn1c(-c2cccc(Br)c2)n[nH]c1=O,i,-18.8,-0.663,i,0.6,-0.6,.
O=C(NCc1cccnc1)/C(=C/c1ccc(-c2cccc(Cl)c2)o1)S(=O)(=O)c1ccccc1,i,-9.4,-3.85*,i,0.1,-22.2,+
O/N=C1/C2C3C(Br)C4C5CC(C1C53)C24 (stereo not given),i,-11.5,0.715,i,0.3,0.7,.
CC(=O)c1cccc(NC(=O)Nc2cccnc2)c1,i,-10.7,-0.127,i,-0.1,1.5,.
O=C(CCl)N(Cc1ccccc1)c1ccccc1,i,-9.7,-5.28*,i,-1.7,-5.3,+
COc1ccc(OC)c(NC(=O)C(=O)NCCC2=CCCCC2)c1,i,-16.1,-0.486,i,1.2,0.9,.
COc1ccc(-n2cccc2/C=C/[N+](=O)[O-])cc1,i,-22.3,-3.84*,i,-1.3,-23.4,+
